Reference: ChEMBL document CHEMBL1142699 (J Med Chem, 2005)
Active and inactive are the calls of the source. No cut-off for these calls is given here. Numbered stars: 1 amine (or outer) side, 2 acyl side, 3 side chain; on linkers, the order of the positions; unused ones are H or OH. Square brackets hold non-standard residues; d marks the D form. Peptide text beside a SMILES is read from it. X1 = N[C@@H](Cc1ccccc1)CN(CC(=O)[*:2])[*:1]; Phe(4-F) = N[C@@H](Cc1ccc(F)cc1)C(=O)O

Legend:
[1] = molecular target: Nociceptin receptor (Cavia porcellus) (UniProt P47748); assay: Antagonistic potency against N/OFQ in electrically evoked contractions of guinea pig ileum at 1 uM; type: functional, tissue-based
Sequence of Nociceptin receptor (Cavia porcellus) (P47748 whole entry): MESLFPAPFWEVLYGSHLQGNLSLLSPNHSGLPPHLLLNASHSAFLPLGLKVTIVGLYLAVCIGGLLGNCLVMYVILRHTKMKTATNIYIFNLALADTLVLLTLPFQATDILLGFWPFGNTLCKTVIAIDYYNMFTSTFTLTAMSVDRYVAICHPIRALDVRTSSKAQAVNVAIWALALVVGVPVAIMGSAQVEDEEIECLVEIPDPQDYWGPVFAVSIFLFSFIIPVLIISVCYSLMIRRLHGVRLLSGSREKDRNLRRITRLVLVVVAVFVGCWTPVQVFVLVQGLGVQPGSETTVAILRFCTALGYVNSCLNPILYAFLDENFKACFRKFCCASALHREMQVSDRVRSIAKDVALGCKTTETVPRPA

[2] = molecular target: Nociceptin receptor (Cavia porcellus) (UniProt P47748); assay: Inhibition of electrically evoked contraction of guinea pig ileum at 10 uM; type: functional, tissue-based
Nociceptin receptor [3] = molecular target: T1, Nociceptin receptor (Homo sapiens, UniProt P41146); assay: Agonist potency against GTPgammaS binding in CHO cell membranes expressing the human NOP receptor (CHOhNOP) at 0.1 uM
T1 sequence (P41146 whole entry): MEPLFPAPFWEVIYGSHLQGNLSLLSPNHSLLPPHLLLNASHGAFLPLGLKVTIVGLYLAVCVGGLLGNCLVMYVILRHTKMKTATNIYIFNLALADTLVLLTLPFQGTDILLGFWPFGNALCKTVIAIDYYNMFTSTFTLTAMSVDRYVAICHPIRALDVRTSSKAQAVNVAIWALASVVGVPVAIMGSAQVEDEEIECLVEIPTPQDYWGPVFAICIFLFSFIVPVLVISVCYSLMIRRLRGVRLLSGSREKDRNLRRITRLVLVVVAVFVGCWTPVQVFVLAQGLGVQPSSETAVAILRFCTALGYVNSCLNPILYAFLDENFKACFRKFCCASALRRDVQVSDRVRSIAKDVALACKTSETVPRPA
Summary of the method: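 CHOhNOP membranes (20 µg) incubated 1 h at 30 °C with gentle shaking in 50 mM Tris-HCl, 1 mM MgCl2, 100 mM NaCl, 0.2 mM EGTA, 1 mg/mL BSA, 150 µM bacitracin, 10 µM peptidase inhibitors, 100 µM GDP, 150 pM GTPγ[35S]. Nonspecific binding with 10 µM GTPγS; vacuum filtration. Data as stimulation factors (ligand/basal specific DPM); pEC50 derived.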

[4] = molecular target: Nociceptin receptor (Mus musculus) (UniProt P35377); assay: Maximal inhibition of electrically evoked contraction of mouse vas deferens at 10 uM; type: functional, tissue-based
Sequence of Nociceptin receptor (Mus musculus) (P35377 whole entry): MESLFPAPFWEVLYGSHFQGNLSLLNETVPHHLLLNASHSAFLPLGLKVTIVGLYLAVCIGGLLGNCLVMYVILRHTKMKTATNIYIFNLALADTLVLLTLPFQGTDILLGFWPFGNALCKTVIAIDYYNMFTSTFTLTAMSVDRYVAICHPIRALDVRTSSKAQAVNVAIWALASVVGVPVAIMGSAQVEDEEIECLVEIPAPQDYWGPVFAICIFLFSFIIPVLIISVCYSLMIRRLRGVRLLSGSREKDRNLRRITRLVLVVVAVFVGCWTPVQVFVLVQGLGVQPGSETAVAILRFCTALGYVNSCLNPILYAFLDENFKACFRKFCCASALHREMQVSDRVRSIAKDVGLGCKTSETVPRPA

[5] = molecular target: Nociceptin receptor (Cavia porcellus) (UniProt P47748); assay: Maximal inhibition of electrically evoked contraction of guinea pig ileum at 10 uM; type: functional, tissue-based
Nociceptin receptor [6] = molecular target: T1, Nociceptin receptor; assay: Inhibition of forskolin stimulated cAMP levels in CHO […] expressing the human NOP receptor (CHOhNOP); type: functional, cell-based
[7] = molecular target: Nociceptin receptor (Mus musculus) (UniProt P35377); assay: Antagonistic potency against N/OFQ in electrically evoked contraction of mouse vas deferens at 1 uM; type: functional, tissue-based
Summary of the method: (§1)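 Male Swiss mice (25-30 g). Vas deferens in 5 mL baths of Mg2+-free Krebs at 33 °C, 0.3 g tension, field-stimulated with supramaximal 1 ms pulses at 0.05 Hz, isotonic recording.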

[8] = molecular target: Nociceptin receptor (Mus musculus) (UniProt P35377); assay: Inhibition of electrically evoked contraction of mouse vas deferens at 10 uM; type: functional
Nociceptin receptor [9] = molecular target: T1, Nociceptin receptor; settings: CHO
Nociceptin receptor [10] = molecular target: T1, Nociceptin receptor; assay: Antagonistic potency against N/OFQ induced GTPgammaS binding to human NOP receptor expressed in CHO cell membranes at 0.1 uM; type: functional
[11] = molecular target: Nociceptin receptor (Cavia porcellus) (UniProt P47748); assay: Antagonistic potency against N/OFQ in electrically evoked contractions of guinea pig ileum at 10 uM; type: functional, tissue-based
[12] = molecular target: Nociceptin receptor (Mus musculus) (UniProt P35377); assay: (§2) Inhibition of electrically evoked contraction of mouse vas deferens; type: functional
Summary of the method: (§3)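 Vas deferens from male Swiss mice (25-30 g), in Mg2+-free Krebs at 33 °C under 0.3 g resting tension. Field-stimulated with 1 ms supramaximal pulses at 0.05 Hz; twitches recorded isotonically. After ~1 h equilibration, cumulative concentration-response curves in 0.5 log steps. […] 5-8 experiments.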

[13] = molecular target: Nociceptin receptor (Mus musculus) (UniProt P35377); assay: Antagonistic potency against N/OFQ in electrically evoked contraction of mouse vas deferens at 10 uM; type: functional, tissue-based; summary of the method: as §1
Nociceptin receptor [14] = molecular target: Nociceptin receptor (Mus musculus, UniProt P35377); assay: as §2; type: functional; summary of the method: as §3
Sequence of Nociceptin receptor (Mus musculus, UniProt P35377) (P35377 whole entry): as above

Nociceptin receptor [15] = molecular target: T1, Nociceptin receptor; assay: Inhibition of forskolin stimulated cAMP levels in CHO cells expressing the human NOP receptor (CHOhNOP)
Nociceptin receptor [16] = molecular target: T1, Nociceptin receptor; assay: Agonist potency against GTPgammaS binding in CHO cell membranes expressing the human NOP receptor (CHOhNOP)
Nociceptin receptor [17] = molecular target: T1, Nociceptin receptor; assay: Receptor binding affinity for recombinant human N/OFQ peptide receptor (NOP) expressed in chinese hamster ovary cells; type: cell-based, CHO
Nociceptin receptor [18] = molecular target: T1, Nociceptin receptor; assay: Agonist potency against GTPgammaS binding in CHO cell membranes expressing human NOP receptor (CHOhNOP)
Summary of the method: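 Membranes from CHO cells stably expressing human NOP, homogenized in 50 mM Tris-HCl/0.2 mM EGTA. 20 µg homogenate, 1 h at 30 °C. Buffer: Tris-HCl, 1 mM MgCl2, 100 mM NaCl, 0.2 mM EGTA, BSA, bacitracin, 10 µM peptidase inhibitors, 100 µM GDP, 150 pM GTPγ[35S]. Nonspecific binding defined with 10 µM GTPγS.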

## C[C@H](NC(=O)CNC(=O)[C@@H](NC(=O)[C@H](Cc1ccccc1)NC(=O)CNC(=O)CNC(=O)CNCc1ccccc1)[C@@H](C)O)C(=O)N[C@@H](CCCN=C(N)N)C(=O)N[C@@H](CCCCN)C(=O)N[C@@H](CO)C(=O)N[C@@H](C)C(=O)N[C@@H](CCCN=C(N)N)C(=O)N[C@@H](CCCCN)C(=O)N[C@@H](CCCN=C(N)N)C(=O)N[C@@H](CCCCN)C(=O)N[C@@H](CC(N)=O)C(=O)N[C@@H](CCC(=O)N(N)N)C(=O)NN
[1]
  pKb: 6.79
[2]
  Log EC50: inactive
Nociceptin receptor [3]
  Log EC50: inactive
[4]
  Emax: inactive
[5]
  Emax: inactive
Nociceptin receptor [6]
  Log EC50: inactive
[7]
  pKb: 7.24
[8]
  Log EC50: inactive
Nociceptin receptor [9]
  pKb: 7.11
Nociceptin receptor [10]
  pKb: 9.13

## CC(C)C[C@H](NC(=O)[C@H](CCCCN)NC(=O)[C@H](CCCN=C(N)N)NC(=O)[C@H](C)NC(=O)[C@H](CO)NC(=O)[C@H](CCCCN)NC(=O)[C@H](CCCN=C(N)N)NC(=O)[C@H](C)NC(=O)CNC(=O)[C@@H](NC(=O)[C@H](Cc1ccccc1)NC(=O)CNC(=O)CNC(=O)CNCc1ccccc1)[C@@H](C)O)C(=O)N[C@@H](C)C(=O)N[C@@H](CC(N)=O)C(=O)N[C@@H](CCC(N)=O)C(N)=O
[2]
  Log EC50: inactive
[11]
  pKb: 6.21
[4]
  Emax: inactive
[5]
  Emax: inactive
[12]
  Log EC50: inactive
[13]
  pKb: 6.07

## C[C@H](NC(=O)CNC(=O)[C@@H](NC(=O)[C@H](Cc1ccc(F)cc1)NC(=O)CNC(=O)CNC[C@@H](N)Cc1ccccc1)[C@@H](C)O)C(=O)N[C@@H](CCCN=C(N)N)C(=O)N[C@@H](CCCCN)C(=O)N[C@@H](CO)C(=O)N[C@@H](C)C(=O)N[C@@H](CCCN=C(N)N)C(=O)N[C@@H](CCCCN)C(=O)N[C@@H](CCCN=C(N)N)C(=O)N[C@@H](CCCCN)C(=O)N[C@@H](CC(N)=O)C(=O)N[C@@H](CCC(N)=O)C(N)=O (H-[X1]G[Phe(4-F)]TGARKSARKRKNQ-NH2)
Nociceptin receptor [14]
  EC50: 1.02 nM
Nociceptin receptor [15]
  EC50: 0.302 nM
Nociceptin receptor [16]
  EC50: 0.209 nM
Nociceptin receptor [17]
  Ki: 0.02 nM

## C[C@H](NC(=O)CNC(=O)[C@@H](NC(=O)[C@H](Cc1ccc(F)cc1)NC(=O)CNC(=O)CNC(=O)CNCc1ccccc1)[C@@H](C)O)C(=O)N[C@@H](CCCN=C(N)N)C(=O)N[C@@H](CCCCN)C(=O)N[C@@H](CO)C(=O)N[C@@H](C)C(=O)N[C@@H](CCCN=C(N)N)C(=O)N[C@@H](CCCCN)C(=O)N[C@@H](CCCN=C(N)N)C(=O)N[C@@H](CCCCN)C(=O)N[C@@H](CC(N)=O)C(=O)N[C@@H](CCC(N)=O)C(N)=O
Nociceptin receptor [15]
  EC50: 4.9 nM
Nociceptin receptor [18]
  EC50: 0.407 nM
Nociceptin receptor [17]
  Ki: 0.0251 nM
